Laboratory results as given in ChEMBL document CHEMBL3862016 (Bioorg Med Chem Lett, 2016).
Calls of active or inactive are those of the source. The rule behind the calls is not given here.

Legend:
[1] = biological target: T1, Androgen receptor (Homo sapiens) (UniProt P10275); assay: Antagonist activity at AR in human LNCAP cells assessed as suppression of DHT-induced AR protein level measured after 24 hrs relative to control; format: cell-based
T1 sequence (whole entry): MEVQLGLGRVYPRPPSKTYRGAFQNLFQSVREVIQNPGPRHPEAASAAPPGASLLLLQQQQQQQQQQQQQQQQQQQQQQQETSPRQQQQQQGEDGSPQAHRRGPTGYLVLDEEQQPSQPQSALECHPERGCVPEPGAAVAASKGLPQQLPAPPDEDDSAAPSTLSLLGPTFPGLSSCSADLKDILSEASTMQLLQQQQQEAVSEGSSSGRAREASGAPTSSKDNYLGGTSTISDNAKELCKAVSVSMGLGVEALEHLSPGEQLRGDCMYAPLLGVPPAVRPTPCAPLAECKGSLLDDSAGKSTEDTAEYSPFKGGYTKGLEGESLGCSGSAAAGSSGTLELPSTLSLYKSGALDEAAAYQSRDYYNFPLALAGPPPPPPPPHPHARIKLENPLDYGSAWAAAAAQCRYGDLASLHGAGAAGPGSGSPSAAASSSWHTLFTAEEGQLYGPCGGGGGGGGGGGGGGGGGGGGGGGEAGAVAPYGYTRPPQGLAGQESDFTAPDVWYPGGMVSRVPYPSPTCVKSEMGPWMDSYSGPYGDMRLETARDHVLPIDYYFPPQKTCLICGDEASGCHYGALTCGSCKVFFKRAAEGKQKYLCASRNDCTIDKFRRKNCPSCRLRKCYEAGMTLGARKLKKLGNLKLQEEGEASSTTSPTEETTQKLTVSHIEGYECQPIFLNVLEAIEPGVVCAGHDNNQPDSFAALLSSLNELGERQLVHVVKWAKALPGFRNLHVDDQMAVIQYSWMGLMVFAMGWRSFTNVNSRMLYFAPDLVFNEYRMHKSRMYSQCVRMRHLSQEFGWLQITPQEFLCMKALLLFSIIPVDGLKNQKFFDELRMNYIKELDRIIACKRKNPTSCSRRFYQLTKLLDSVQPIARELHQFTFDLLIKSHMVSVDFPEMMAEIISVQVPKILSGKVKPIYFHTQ
Method in brief: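 LNCaP cells were stimulated with 10 nM DHT and co-treated with test agent for 24 h. Whole-cell extracts were resolved on an acrylamide gel and immunoblotted for AR and acetylated tubulin, with actin as the loading control. AR protein level was normalized to actin and compared with vehicle-treated cells.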

Histone deacetylase 3 = Histone deacetylase 3 (Homo sapiens, UniProt O15379); assay: Inhibition of HDAC3 (unknown origin) assessed as inhibition of fluorogenic peptide deacetylation
Histone deacetylase 3, sequence (O15379 whole entry): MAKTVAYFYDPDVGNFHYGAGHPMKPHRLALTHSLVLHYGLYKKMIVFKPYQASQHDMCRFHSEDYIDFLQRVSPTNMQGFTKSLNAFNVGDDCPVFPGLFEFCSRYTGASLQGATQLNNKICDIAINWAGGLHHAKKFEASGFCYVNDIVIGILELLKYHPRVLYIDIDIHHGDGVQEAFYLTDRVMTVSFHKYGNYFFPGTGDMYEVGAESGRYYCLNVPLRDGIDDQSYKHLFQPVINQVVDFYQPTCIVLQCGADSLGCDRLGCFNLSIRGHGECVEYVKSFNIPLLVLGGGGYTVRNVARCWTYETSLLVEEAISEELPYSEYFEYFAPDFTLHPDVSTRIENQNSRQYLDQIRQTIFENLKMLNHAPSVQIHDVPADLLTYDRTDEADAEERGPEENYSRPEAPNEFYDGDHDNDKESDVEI

[2] = biological target: T2, Protein deacetylase HDAC6 (Homo sapiens, UniProt Q9UBN7); assay: Inhibition of HDAC6 (unknown origin) assessed as inhibition of fluorogenic peptide deacetylation
T2 sequence (Q9UBN7 whole entry): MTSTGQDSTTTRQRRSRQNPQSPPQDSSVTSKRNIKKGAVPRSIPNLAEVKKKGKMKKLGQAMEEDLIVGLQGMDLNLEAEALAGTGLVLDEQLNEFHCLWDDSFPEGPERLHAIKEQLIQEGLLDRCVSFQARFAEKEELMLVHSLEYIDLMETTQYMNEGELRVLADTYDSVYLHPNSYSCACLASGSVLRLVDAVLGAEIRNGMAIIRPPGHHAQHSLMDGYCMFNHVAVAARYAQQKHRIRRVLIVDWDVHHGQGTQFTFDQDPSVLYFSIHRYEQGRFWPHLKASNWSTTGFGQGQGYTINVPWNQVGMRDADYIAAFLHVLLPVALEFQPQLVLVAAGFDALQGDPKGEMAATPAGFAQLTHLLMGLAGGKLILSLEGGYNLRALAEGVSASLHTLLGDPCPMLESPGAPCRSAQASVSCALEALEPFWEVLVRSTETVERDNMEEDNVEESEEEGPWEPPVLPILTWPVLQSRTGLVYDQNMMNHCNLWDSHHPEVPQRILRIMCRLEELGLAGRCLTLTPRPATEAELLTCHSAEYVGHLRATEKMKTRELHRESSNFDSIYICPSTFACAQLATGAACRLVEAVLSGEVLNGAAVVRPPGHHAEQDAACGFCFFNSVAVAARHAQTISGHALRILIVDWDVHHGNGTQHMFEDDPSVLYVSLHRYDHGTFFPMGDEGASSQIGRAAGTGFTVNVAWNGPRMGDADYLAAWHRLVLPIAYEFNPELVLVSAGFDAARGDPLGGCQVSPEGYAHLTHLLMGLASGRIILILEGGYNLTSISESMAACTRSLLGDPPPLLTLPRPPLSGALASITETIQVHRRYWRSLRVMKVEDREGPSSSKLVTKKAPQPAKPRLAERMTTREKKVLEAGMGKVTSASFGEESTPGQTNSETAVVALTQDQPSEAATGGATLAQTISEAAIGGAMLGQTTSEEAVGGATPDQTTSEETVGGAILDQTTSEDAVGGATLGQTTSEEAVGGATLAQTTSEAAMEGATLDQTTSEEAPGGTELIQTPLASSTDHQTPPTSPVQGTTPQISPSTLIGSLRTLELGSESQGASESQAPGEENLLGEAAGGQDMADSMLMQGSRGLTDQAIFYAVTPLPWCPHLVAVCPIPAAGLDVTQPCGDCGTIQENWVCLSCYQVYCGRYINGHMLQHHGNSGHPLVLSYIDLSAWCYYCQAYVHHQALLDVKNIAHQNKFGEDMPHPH

Histone deacetylase 1 = Histone deacetylase 1 (Homo sapiens, UniProt Q13547); assay: Inhibition of HDAC1 (unknown origin) assessed as inhibition of fluorogenic peptide deacetylation
Histone deacetylase 1, sequence (Q13547 whole entry): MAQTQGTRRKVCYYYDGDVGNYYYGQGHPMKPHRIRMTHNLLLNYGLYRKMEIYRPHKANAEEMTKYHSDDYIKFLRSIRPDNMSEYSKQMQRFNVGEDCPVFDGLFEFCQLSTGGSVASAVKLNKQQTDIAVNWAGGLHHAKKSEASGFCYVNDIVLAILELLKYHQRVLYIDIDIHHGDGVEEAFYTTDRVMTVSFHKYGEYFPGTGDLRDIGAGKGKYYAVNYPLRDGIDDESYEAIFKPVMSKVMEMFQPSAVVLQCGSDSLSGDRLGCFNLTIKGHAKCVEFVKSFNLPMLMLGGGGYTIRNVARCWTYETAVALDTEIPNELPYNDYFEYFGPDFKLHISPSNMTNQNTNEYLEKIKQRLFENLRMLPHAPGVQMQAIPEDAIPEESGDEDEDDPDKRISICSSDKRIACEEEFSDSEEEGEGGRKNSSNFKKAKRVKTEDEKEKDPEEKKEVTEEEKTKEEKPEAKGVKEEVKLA

Androgen receptor = biological target: T3, Androgen receptor (Homo sapiens, UniProt P10275); assay: Displacement of [3H]mibolerone from androgen receptor (unknown origin) in membranes after 24 hrs by HAP adsorption assay
T3 sequence (P10275 whole entry): T1 sequence (whole entry)

Histone deacetylase 2 = Histone deacetylase 2 (Homo sapiens, UniProt Q92769); assay: Inhibition of HDAC2 (unknown origin) assessed as inhibition of fluorogenic peptide deacetylation
Histone deacetylase 2, sequence (Q92769 whole entry): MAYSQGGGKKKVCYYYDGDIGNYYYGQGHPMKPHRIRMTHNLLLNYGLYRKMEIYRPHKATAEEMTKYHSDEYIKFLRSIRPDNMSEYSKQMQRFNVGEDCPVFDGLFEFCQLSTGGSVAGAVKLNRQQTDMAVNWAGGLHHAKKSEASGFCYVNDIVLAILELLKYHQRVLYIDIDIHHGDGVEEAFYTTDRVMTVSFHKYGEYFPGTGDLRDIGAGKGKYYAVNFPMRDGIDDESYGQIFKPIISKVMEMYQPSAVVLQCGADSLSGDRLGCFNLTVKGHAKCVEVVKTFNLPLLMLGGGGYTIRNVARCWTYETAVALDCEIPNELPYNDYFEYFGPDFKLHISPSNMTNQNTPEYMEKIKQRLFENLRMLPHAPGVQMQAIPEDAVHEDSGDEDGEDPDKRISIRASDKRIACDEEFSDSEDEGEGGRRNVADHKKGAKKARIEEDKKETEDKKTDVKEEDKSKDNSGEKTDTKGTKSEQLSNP

[3] = Tmax in mouse at 10 mg/kg, ip by HPLC-MS analysis; format: ADME, organism-based; settings: in vivo
Method in brief: (§1)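 Mice dosed iv at 2 mg/kg, or ip or sc at 10 mg/kg. Plasma concentration–time profiles were obtained by sparse sampling with N = 3 per time-point. Parameters (Cmax, Tmax, AUClast, terminal t1/2, CL, Vz, bioavailability) were derived by noncompartmental analysis.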

UGT [4] = assay: Metabolic stability in human liver microsomes assessed as UGT-mediated glucuronidation of compound by measuring parent compound remaining at 5 uM after 30 mins in presence of UDPGA by LC-MS/MS analysis; format: ADME; settings: read-out: Stability
[5] = Cmax in mouse at 2 mg/kg, iv by HPLC-MS analysis; format: ADME, organism-based; design: dose 2 mg/kg, route intravenous; settings: in vivo; method in brief: as §1
UGT [6] = assay: Metabolic stability in mouse liver microsomes assessed as UGT-mediated glucuronidation of compound by measuring parent compound remaining at 5 uM after 30 mins in presence of UDPGA by LC-MS/MS analysis; format: ADME; settings: read-out: Stability
[7] = Apparent volume of distribution in mouse at 2 mg/kg, iv by HPLC-MS analysis; format: ADME, organism-based; settings: in vivo, read-out: Vz; method in brief: as §1
[8] = AUClast in mouse at 10 mg/kg, ip by HPLC-MS analysis; format: ADME, organism-based; design: dose 10 mg/kg, time 0 - last, route intraperitoneal; settings: in vivo; method in brief: as §1
[9] = Cmax in mouse at 10 mg/kg, ip by HPLC-MS analysis; format: ADME, organism-based; design: dose 10 mg/kg, route intraperitoneal; settings: in vivo; method in brief: as §1
[10] = Bioavailability in mouse at 10 mg/kg, ip by HPLC-MS analysis; format: ADME, organism-based; settings: in vivo; method in brief: as §1
[11] = AUClast in mouse at 2 mg/kg, iv by HPLC-MS analysis; format: ADME, organism-based; design: dose 2 mg/kg, route intravenous, time 0 - last; settings: in vivo; method in brief: as §1
[12] = Tmax in mouse at 2 mg/kg, iv by HPLC-MS analysis; format: ADME, organism-based; settings: in vivo; method in brief: as §1
[13] = Tmax in mouse at 10 mg/kg, sc by HPLC-MS analysis; format: ADME, organism-based; settings: in vivo; method in brief: as §1
[14] = Bioavailability in mouse at 10 mg/kg, sc by HPLC-MS analysis; format: ADME, organism-based; settings: in vivo; method in brief: as §1
[15] = AUClast in mouse at 10 mg/kg, sc by HPLC-MS analysis; format: ADME, organism-based; design: dose 10 mg/kg, time 0 - last, route subcutaneous; settings: in vivo; method in brief: as §1
[16] = Terminal half life in mouse at 10 mg/kg, ip by HPLC-MS analysis; format: ADME, organism-based; settings: in vivo, read-out: beta t1/2 (converted); method in brief: as §1
[17] = Metabolic stability in mouse liver microsomes assessed as compound remaining at 1 uM measured after 30 mins in presence of NADPH by LC-MS/MS analysis; format: ADME; settings: read-out: Stability
[18] = Clearance in mouse at 2 mg/kg, iv by HPLC-MS analysis; format: ADME, organism-based; settings: in vivo; method in brief: as §1
[19] = Terminal half life in mouse at 2 mg/kg, iv by HPLC-MS analysis; format: ADME, organism-based; settings: in vivo, read-out: beta t1/2 (converted); method in brief: as §1
[20] = Cmax in mouse at 10 mg/kg, sc by HPLC-MS analysis; format: ADME, organism-based; design: dose 10 mg/kg, route subcutaneous; settings: in vivo; method in brief: as §1
[21] = Metabolic stability in human liver microsomes assessed as compound remaining at 1 uM measured after 30 mins in presence of NADPH by LC-MS/MS analysis; format: ADME; settings: read-out: Stability
[22] = Terminal half life in mouse at 10 mg/kg, sc by HPLC-MS analysis; format: ADME, organism-based; settings: in vivo, read-out: beta t1/2 (converted); method in brief: as §1

| SMILES | IC50 (Histone deacetylase 3) [µM] | IC50 [2] [µM] | IC50 (Histone deacetylase 1) [µM] | IC50 (Androgen receptor) [µM] | IC50 (Histone deacetylase 2) [µM] | also measured |
| --- | --- | --- | --- | --- | --- | --- |
| CN1CCc2c(c3ccccc3n2Cc2ccc(C(=O)NO)cc2)C1 | – | – | – | – | – | inhibition [1]: Active |
| CC1(C)C(=O)N(c2ccc(C#N)c(C(F)(F)F)c2)C(=S)N1c1ccc(C(=O)NCCCNS(N)(=O)=O)c(F)c1 | > 100 | > 100 | > 100 | 0.35 | > 100 | – |
| CC1(C)C(=O)N(c2ccc(C#N)c(C(F)(F)F)c2)C(=S)N1c1ccc(/C=C/C(=O)Nc2ccccc2N)c(F)c1 | 20.2 | 60 | > 100 | 0.23 | > 100 | – |
| CC1(C)C(=O)N(c2ccc(C#N)c(C(F)(F)F)c2)C(=S)N1c1ccc(Cn2ccc3cc(/C=C/C(=O)NO)ccc32)c(F)c1 | > 100 | 2.03 | > 100 | < 0.03 | > 100 | – |
| CC1(C)C(=O)N(c2ccc(C#N)c(C(F)(F)F)c2)C(=S)N1c1ccc(C(=O)NCCOCCC(=O)NO)c(F)c1 | 49.2 | 0.495 | 58.1 | 0.078 | 86.5 | – |
| CC1(C)C(=O)N(c2ccc(C#N)c(C(F)(F)F)c2)C(=S)N1c1ccc(C(=O)Nc2ccccc2N)c(F)c1 | 5.4 | 47.3 | 6.19 | 0.33 | 14.1 | – |
| CC1(C)C(=O)N(c2ccc(C#N)c(C(F)(F)F)c2)C(=S)N1c1ccc(C(=O)NCCCn2cccc(O)c2=O)c(F)c1 | > 100 | 14 | > 100 | 0.56 | > 100 | – |
| CC1(C)C(=O)N(c2ccc(C#N)c(C(F)(F)F)c2)C(=S)N1c1ccc(C(=O)NCCCCCC(=O)NO)c(F)c1 | 1.83 | 0.036 | 2.89 | < 0.03 | 2.25 | Tmax [3]: 60 min; remaining at 0.5 h, 5 µM (UGT [4]): 97.6%; Cmax [5]: 706 nM; remaining at 0.5 h, 5 µM (UGT [6]): 46.1%; Vd [7]: 10.3 L/kg; AUC(0-t) [8]: 0.846 µM·h; Cmax [9]: 419 nM; bioavailability [10]: 82.1%; AUC(0-t) [11]: 0.206 µM·h; Tmax [12]: 4.98 min; Tmax [13]: 30 min; bioavailability [14]: 100%; AUC(0-t) [15]: 1.03 µM·h; half-life [16]: 660 min; remaining at 0.5 h, 1 µM [17]: 21.9%; clearance [18]: 278 mL/min/kg; half-life [19]: 25.6 min; Cmax [20]: 269 nM; remaining at 0.5 h, 1 µM [21]: 29.1%; half-life [22]: 205 min |
| CC1(C)C(=O)N(c2ccc(C#N)c(C(F)(F)F)c2)C(=S)N1c1ccc(C(=O)NCCCCCCn2cccc(O)c2=S)c(F)c1 | > 10 | > 10 | > 10 | < 0.03 | 3.33 | – |
| CC1(C)C(=O)N(c2ccc(C#N)c(C(F)(F)F)c2)C(=S)N1c1ccc(C(=O)NCCCCCCNS(N)(=O)=O)c(F)c1 | > 100 | 1.12 | > 100 | 0.11 | > 100 | – |
| CC1(C)C(=O)N(c2ccc(C#N)c(C(F)(F)F)c2)C(=S)N1c1ccc(C(=O)NCCCCCCn2cccc(O)c2=O)c(F)c1 | > 100 | > 100 | > 100 | 0.25 | > 100 | – |
| CC1(C)C(=O)N(c2ccc(C#N)c(C(F)(F)F)c2)C(=S)N1c1ccc(C(=O)NCCCCCCC(=O)Nc2ccccc2N)c(F)c1 | 0.28 | > 10 | > 10 | < 0.03 | 3.37 | – |
| CC1(C)C(=O)N(c2ccc(C#N)c(C(F)(F)F)c2)C(=S)N1c1ccc(C(=O)NCCCCCCc2ccc(C(=O)C(F)(F)F)s2)c(F)c1 | > 10 | > 10 | > 10 | 0.068 | > 10 | – |
| CC1(C)C(=O)N(c2ccc(C#N)c(C(F)(F)F)c2)C(=S)N1c1ccc(C(=O)OCCCCCC(=O)NO)c(F)c1 | 2 | 0.002 | 3.15 | 0.043 | 1.1 | – |
